Source: publication PMC5598146 (Toxicology Reports, 2015)
Entries after “also recorded” stand apart in the source; their conditions may differ.

Assays:
Sprague-Dawley rats [1] = assay: 90-Day subchronic toxicity study; type: in vivo, rat; conditions: 90 days
Outline: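 Male and female Crl:CD(SD) rats, 20/sex/group, fed 0 (basal diet), 30, 60 or 100 mg/kg/day in the diet for 90 days. […] End-points: functional observation battery, motor activity, body weight gain, food consumption, hematology, clinical chemistry, urinalysis, organ weights, necropsy, and histopathology of at least 53 tissues (control and high dose only).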

[2] = In vitro oxidative metabolism, human liver microsomes; type: in vitro ADME
Outline: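 Pooled mixed-gender liver microsomes (human or Sprague-Dawley rat) were incubated with test compound plus NADPH for 60 min at 37 °C, then quenched with acetonitrile. Controls: time-zero and 60-min incubations without NADPH, plus testosterone incubations to confirm microsomal activity. Metabolites were sought by LC/MS full-scan analysis with UV detection at 214, 240 and 254 nm.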

[3] = Pharmacokinetics and oral bioavailability in rats; type: in vivo, Sprague-Dawley rats; conditions: for half-life / bioavailability / clearance / Tmax: rat, plasma
Sprague-Dawley rats [4] = assay: 28-Day dose-range finding toxicity study; type: in vivo, rat; conditions: 28 days
Swiss albino (CD-1) mice = assay: In vivo mouse micronucleus assay; conditions: 500-2000 mg/kg bw oral, male mice
[5] = Toxicokinetics in the 90-day dietary study; type: in vivo, Sprague-Dawley rats; conditions: for AUC(0-t): Sprague-Dawley [Crl:CD(SD)], rat, in vivo, po, AUC(0-24)
[6] = Dietary exposure estimate; conditions: 100 mg/kg bw/day vs 2400 μg/day
[7] = food ad-mix, male and female rats, highest dose tested

SMILES: Cc1nc2cccc(OCC(C)(C)C(=O)NC(C)C)c2c(N)c1C(=O)O [S9632, 4-amino-5-(3-(isopropylamino)-2,2-dimethyl-3-oxopropoxy)-2-methylquinoline-3-carboxylic acid]
- Findings (Sprague-Dawley rats [1]; 30, 60, 100 mg/kg/day food ad-mix): No test-article related findings
- NOEL (Sprague-Dawley rats [1]; [7]): 100 mg/kg/day
- Metabolism (Phase I biotransformations) ([2]; 10 µM, 60 min, 37 °C, NADPH): not metabolized; also recorded: No Phase I biotransformations
- Level above which no metabolism was observed ([2]; 60 min incubation): ≤ 0.1 % of the parent drug
- half-life ([3]; both, Sprague-Dawley [Crl:CD(SD)], iv, 1 mg/kg, apparent plasma half-life (t1/2), range, iv, male and female): 11.4 to 16.2 min
- half-life ([3]; both, Sprague-Dawley [Crl:CD(SD)], po, plasma elimination half-life (t1/2), range, oral administration): 42.6 to 83.4 min
- half-life ([3]; both, Sprague-Dawley, iv, 1 mg/kg, t1/2, intravenous): < 16.2 min
- bioavailability ([3]; both, Sprague-Dawley, po): 0.53 to 1.19%
- half-life ([3]; both, Sprague-Dawley, po, t1/2, oral administration): < 83.4 min
- bioavailability ([3]; female, Sprague-Dawley [Crl:CD(SD)], po, 100 mg/kg): 0.83%
- clearance ([3]; female, Sprague-Dawley, iv, 1 mg/kg): 42.5 mL/min/kg
- Tmax ([3]; female, Sprague-Dawley, iv, 1 mg/kg, iv 1.0 mg/kg, Day 1, F): 1.8 min
- half-life ([3]; female, Sprague-Dawley, iv, 1 mg/kg, t1/2, iv 1.0 mg/kg, Day 1, F): 16.2 min
- bioavailability ([3]; female, Sprague-Dawley, po, 10 mg/kg): 1.19%
- bioavailability ([3]; female, Sprague-Dawley, po, 30 mg/kg): 0.77%
- AUC0-last/dose ([3]; iv 1.0 mg/kg, Day 1, F): 411.9 ng·h/mL/mg/kg
- AUC0-last/dose ([3]; iv 1.0 mg/kg, Day 1, M): 330.6 ng·h/mL/mg/kg
- Mean plasma clearance as % of hepatic blood flow ([3]; iv, females): 77.3%
- Mean plasma clearance as % of hepatic blood flow ([3]; iv, males): 93.6%
- clearance ([3]; male, Sprague-Dawley, iv, 1 mg/kg): 51.5 mL/min/kg
- Tmax ([3]; male, Sprague-Dawley, iv, 1 mg/kg, iv 1.0 mg/kg, Day 1, M): 1.8 min
- half-life ([3]; male, Sprague-Dawley, iv, 1 mg/kg, t1/2, iv 1.0 mg/kg, Day 1, M): 11.4 min
- bioavailability ([3]; male, Sprague-Dawley, po, 10 mg/kg): 0.54%
- bioavailability ([3]; male, Sprague-Dawley, po, 30 mg/kg): 0.92%
- bioavailability ([3]; male, Sprague-Dawley, po, 100 mg/kg): 0.53%
- AUC0-last/dose ([3]; oral gavage 10 mg/kg, Day 1, F): 4.92 ng·h/mL/mg/kg
- AUC0-last/dose ([3]; oral gavage 10 mg/kg, Day 1, M): 1.79 ng·h/mL/mg/kg
- AUC0-last/dose ([3]; oral gavage 10 mg/kg, Day 7, F): 5.89 ng·h/mL/mg/kg
- AUC0-last/dose ([3]; oral gavage 10 mg/kg, Day 7, M): 4.81 ng·h/mL/mg/kg
- AUC0-last/dose ([3]; oral gavage 30 mg/kg, Day 1, F): 3.17 ng·h/mL/mg/kg
- AUC0-last/dose ([3]; oral gavage 30 mg/kg, Day 1, M): 3.03 ng·h/mL/mg/kg
- AUC0-last/dose ([3]; oral gavage 30 mg/kg, Day 7, F): 3.56 ng·h/mL/mg/kg
- AUC0-last/dose ([3]; oral gavage 30 mg/kg, Day 7, M): 2.87 ng·h/mL/mg/kg
- AUC0-last/dose ([3]; oral gavage 100 mg/kg, Day 1, F): 3.41 ng·h/mL/mg/kg
- AUC0-last/dose ([3]; oral gavage 100 mg/kg, Day 1, M): 1.76 ng·h/mL/mg/kg
- AUC0-last/dose ([3]; oral gavage 100 mg/kg, Day 7, F): 2.79 ng·h/mL/mg/kg
- AUC0-last/dose ([3]; oral gavage 100 mg/kg, Day 7, M): 1.85 ng·h/mL/mg/kg
- Accumulation in plasma ([3]; repeated oral dosing for 7 consecutive days): No significant accumulation
- Findings (Sprague-Dawley rats [4]; 10, 30, 100 mg/kg/day food ad-mix): No test-article related findings
- NOEL (Sprague-Dawley rats [4]; [7]): 100 mg/kg/day
- Micronucleus formation (in vivo), result (Swiss albino (CD-1) mice): did not induce micronuclei; also recorded: Negative
- AUC(0-t) ([5]; both, 30 mg/kg/day, food ad-mix 30 mg/kg/day, Day 90, Combined): 341 ng·h/mL
- AUC(0-t) ([5]; both, 100 mg/kg/day, food ad-mix 100 mg/kg/day, Day 7, Combined): 1040 ng·h/mL
- AUC(0-t) ([5]; both, 100 mg/kg/day, food ad-mix 100 mg/kg/day, Day 90, Combined): 1200 ng·h/mL
- AUC(0-t) ([5]; female, 30 mg/kg/day, food ad-mix 30 mg/kg/day, Day 90, Female): 389 ng·h/mL
- AUC(0-t) ([5]; female, 100 mg/kg/day, food ad-mix 100 mg/kg/day, Day 90, Female): 1400 ng·h/mL
- AUC0-24/dose ([5]; food ad-mix 30 mg/kg/day, Day 7, Combined): 5.92 ng·h/mL/mg/kg
- AUC0-24/dose ([5]; food ad-mix 30 mg/kg/day, Day 7, Female): 3.5 ng·h/mL/mg/kg
- AUC0-24/dose ([5]; food ad-mix 30 mg/kg/day, Day 7, Male): 8.34 ng·h/mL/mg/kg
- AUC0-24/dose ([5]; food ad-mix 30 mg/kg/day, Day 90, Combined): 11.4 ng·h/mL/mg/kg
- AUC0-24/dose ([5]; food ad-mix 30 mg/kg/day, Day 90, Female): 13.0 ng·h/mL/mg/kg
- AUC0-24/dose ([5]; food ad-mix 30 mg/kg/day, Day 90, Male): 9.75 ng·h/mL/mg/kg
- AUC0-24/dose ([5]; food ad-mix 60 mg/kg/day, Day 7, Combined): 6.61 ng·h/mL/mg/kg
- AUC0-24/dose ([5]; food ad-mix 60 mg/kg/day, Day 7, Female): 9.43 ng·h/mL/mg/kg
- AUC0-24/dose ([5]; food ad-mix 60 mg/kg/day, Day 7, Male): 3.79 ng·h/mL/mg/kg
- AUC0-24/dose ([5]; food ad-mix 60 mg/kg/day, Day 90, Combined): 13.3 ng·h/mL/mg/kg
- AUC0-24/dose ([5]; food ad-mix 60 mg/kg/day, Day 90, Female): 9.14 ng·h/mL/mg/kg
- AUC0-24/dose ([5]; food ad-mix 60 mg/kg/day, Day 90, Male): 17.5 ng·h/mL/mg/kg
- AUC0-24/dose ([5]; food ad-mix 100 mg/kg/day, Day 7, Combined): 10.4 ng·h/mL/mg/kg
- AUC0-24/dose ([5]; food ad-mix 100 mg/kg/day, Day 7, Female): 11.7 ng·h/mL/mg/kg
- AUC0-24/dose ([5]; food ad-mix 100 mg/kg/day, Day 7, Male): 9.15 ng·h/mL/mg/kg
- AUC0-24/dose ([5]; food ad-mix 100 mg/kg/day, Day 90, Combined): 12.0 ng·h/mL/mg/kg
- AUC0-24/dose ([5]; food ad-mix 100 mg/kg/day, Day 90, Female): 14.0 ng·h/mL/mg/kg
- AUC0-24/dose ([5]; food ad-mix 100 mg/kg/day, Day 90, Male): 10.0 ng·h/mL/mg/kg
- AUC(0-t) ([5]; male, 30 mg/kg/day, food ad-mix 30 mg/kg/day, Day 90, Male): 293 ng·h/mL
- AUC(0-t) ([5]; male, 100 mg/kg/day, food ad-mix 100 mg/kg/day, Day 90, Male): 1000 ng·h/mL
- NOAEL (90-day) relative to estimated dietary exposure [6]: 2500 times
